Test [1] deals with Tyrosine-protein kinase receptor UFO (Homo sapiens) (UniProt P30530). The test is described as follows: Inhibition of human recombinant AXL at 40 nM in presence of ATP by radiometric assay relative to control. The gist of the method: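 Panel of 327 recombinant human kinases, each assayed in vitro by radiometric activity assay in duplicate at a single inhibitor concentration per compound, chosen with reference to its ULK1 inhibition. Activity remaining was expressed as percent of vehicle control, and percent inhibition was calculated as 100 minus percent activity remaining.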
Tyrosine-protein kinase receptor UFO (Homo sapiens), sequence (P30530 whole entry): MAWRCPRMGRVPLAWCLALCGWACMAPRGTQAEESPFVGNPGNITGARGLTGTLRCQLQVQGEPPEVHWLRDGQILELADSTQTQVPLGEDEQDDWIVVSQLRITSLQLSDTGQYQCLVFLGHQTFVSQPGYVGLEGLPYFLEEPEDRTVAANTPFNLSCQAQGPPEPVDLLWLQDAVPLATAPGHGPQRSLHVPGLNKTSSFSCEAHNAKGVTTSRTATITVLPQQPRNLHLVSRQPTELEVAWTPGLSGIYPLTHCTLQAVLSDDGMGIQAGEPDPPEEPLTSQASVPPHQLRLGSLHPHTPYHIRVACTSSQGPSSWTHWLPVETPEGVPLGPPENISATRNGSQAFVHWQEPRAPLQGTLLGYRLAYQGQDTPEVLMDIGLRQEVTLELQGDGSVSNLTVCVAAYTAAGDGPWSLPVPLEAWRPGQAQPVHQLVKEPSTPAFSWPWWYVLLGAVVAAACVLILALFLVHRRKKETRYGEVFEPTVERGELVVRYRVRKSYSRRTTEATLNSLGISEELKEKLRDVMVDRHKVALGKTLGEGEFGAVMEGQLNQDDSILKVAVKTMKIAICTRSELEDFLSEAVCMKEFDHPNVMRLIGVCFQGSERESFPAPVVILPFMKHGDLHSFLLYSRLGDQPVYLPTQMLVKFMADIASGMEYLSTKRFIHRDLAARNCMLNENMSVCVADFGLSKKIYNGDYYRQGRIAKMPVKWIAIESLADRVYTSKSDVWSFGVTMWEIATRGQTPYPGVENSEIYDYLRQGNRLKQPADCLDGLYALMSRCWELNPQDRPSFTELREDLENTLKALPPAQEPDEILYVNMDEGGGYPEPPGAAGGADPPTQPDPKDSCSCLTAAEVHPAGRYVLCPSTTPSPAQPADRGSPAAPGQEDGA

The target of test [2] is MAP kinase-interacting serine/threonine-protein kinase 2 (Homo sapiens, UniProt Q9HBH9). Briefly: Inhibition of human recombinant MNK2.
Test [3] deals with T1, SNF-related serine/threonine-protein kinase (Homo sapiens) (UniProt Q9NRH2).
T1 sequence (whole entry): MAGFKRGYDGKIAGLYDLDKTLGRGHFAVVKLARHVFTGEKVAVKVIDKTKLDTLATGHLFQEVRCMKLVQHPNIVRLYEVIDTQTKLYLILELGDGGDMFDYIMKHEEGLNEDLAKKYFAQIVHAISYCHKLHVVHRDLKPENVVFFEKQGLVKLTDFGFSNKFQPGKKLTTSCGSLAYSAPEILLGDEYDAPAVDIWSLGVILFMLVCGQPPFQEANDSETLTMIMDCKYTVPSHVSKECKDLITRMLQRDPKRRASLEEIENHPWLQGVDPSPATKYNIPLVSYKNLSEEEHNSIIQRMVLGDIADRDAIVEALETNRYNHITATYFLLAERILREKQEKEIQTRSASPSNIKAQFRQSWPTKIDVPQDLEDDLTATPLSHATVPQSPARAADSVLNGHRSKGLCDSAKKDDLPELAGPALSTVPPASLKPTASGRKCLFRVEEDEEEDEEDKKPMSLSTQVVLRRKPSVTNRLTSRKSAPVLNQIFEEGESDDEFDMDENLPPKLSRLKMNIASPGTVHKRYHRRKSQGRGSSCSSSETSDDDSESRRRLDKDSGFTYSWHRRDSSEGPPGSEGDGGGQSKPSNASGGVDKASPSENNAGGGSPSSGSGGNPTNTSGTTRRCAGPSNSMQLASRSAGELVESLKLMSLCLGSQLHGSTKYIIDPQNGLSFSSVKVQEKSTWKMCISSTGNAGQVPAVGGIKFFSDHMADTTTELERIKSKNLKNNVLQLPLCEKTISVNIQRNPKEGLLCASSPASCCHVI
The test is described as follows: Inhibition of human recombinant SNRK at 40 nM related to control ULK1.

Test [4] concerns the target Myosin light chain kinase, smooth muscle (Homo sapiens) (UniProt Q15746). The test is described as follows: Inhibition of human recombinant smMLCK at 40 nM in presence of ATP by radiometric assay relative to control.
Test [5] has as its target Serine/threonine-protein kinase VRK2 (Homo sapiens) (UniProt Q86Y07). Briefly: Inhibition of human recombinant VRK2 at 500 nM related to control ULK1.
The target in test [6] is ALK tyrosine kinase receptor (Homo sapiens) (UniProt Q9UM73). Briefly: Inhibition of human recombinant ALK at 500 nM in presence of ATP by radiometric assay relative to control. The gist of the method: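 Panel of 327 recombinant human kinases in radiometric activity assays, each screened in duplicate at a single inhibitor concentration; percent activity remaining relative to vehicle control, percent inhibition taken as 100 minus activity remaining.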
ALK tyrosine kinase receptor (Homo sapiens), sequence (Q9UM73 19-1620 limits assumed): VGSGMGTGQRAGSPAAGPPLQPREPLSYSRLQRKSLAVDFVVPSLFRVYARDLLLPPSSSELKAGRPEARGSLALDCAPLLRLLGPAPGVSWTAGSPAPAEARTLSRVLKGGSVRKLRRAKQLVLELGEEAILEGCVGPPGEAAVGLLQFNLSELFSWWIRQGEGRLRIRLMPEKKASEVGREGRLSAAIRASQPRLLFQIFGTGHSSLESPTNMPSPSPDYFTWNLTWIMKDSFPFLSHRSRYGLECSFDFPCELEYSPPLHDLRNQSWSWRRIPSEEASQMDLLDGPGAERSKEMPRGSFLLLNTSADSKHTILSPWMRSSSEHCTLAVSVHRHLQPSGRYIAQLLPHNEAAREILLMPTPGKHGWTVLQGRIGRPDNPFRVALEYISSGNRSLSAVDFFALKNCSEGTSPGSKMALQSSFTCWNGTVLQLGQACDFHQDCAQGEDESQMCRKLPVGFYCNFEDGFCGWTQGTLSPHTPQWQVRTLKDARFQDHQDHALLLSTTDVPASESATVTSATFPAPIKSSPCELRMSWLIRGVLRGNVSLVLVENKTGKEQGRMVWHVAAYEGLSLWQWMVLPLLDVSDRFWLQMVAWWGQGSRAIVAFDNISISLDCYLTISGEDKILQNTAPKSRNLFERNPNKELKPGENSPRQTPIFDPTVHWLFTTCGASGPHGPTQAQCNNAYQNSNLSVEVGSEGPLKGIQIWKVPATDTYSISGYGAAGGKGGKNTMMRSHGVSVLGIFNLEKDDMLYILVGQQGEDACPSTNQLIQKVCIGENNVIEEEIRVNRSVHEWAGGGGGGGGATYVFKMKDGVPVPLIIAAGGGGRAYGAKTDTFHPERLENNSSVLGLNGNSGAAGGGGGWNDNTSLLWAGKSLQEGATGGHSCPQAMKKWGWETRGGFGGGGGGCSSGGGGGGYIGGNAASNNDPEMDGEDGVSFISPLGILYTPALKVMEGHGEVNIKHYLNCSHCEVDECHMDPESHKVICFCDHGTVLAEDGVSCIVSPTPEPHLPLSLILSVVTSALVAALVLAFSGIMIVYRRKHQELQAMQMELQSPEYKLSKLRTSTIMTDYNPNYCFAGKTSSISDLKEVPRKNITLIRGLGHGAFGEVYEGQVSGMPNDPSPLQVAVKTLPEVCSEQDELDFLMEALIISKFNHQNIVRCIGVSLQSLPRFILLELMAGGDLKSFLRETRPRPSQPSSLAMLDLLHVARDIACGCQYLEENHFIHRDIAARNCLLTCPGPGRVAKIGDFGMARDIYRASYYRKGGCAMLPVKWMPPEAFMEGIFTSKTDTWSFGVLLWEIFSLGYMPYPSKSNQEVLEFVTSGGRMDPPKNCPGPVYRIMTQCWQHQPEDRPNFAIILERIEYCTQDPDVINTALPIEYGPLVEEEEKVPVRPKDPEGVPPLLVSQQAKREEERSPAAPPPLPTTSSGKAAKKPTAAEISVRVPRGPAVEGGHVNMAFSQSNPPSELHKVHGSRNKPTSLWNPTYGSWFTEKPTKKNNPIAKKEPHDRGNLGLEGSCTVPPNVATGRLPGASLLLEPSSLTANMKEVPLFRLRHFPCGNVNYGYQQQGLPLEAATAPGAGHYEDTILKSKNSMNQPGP

Test [7] has as its target T2, Inhibitor of nuclear factor kappa-B kinase subunit beta (Homo sapiens) (UniProt O14920).
T2 sequence (whole entry): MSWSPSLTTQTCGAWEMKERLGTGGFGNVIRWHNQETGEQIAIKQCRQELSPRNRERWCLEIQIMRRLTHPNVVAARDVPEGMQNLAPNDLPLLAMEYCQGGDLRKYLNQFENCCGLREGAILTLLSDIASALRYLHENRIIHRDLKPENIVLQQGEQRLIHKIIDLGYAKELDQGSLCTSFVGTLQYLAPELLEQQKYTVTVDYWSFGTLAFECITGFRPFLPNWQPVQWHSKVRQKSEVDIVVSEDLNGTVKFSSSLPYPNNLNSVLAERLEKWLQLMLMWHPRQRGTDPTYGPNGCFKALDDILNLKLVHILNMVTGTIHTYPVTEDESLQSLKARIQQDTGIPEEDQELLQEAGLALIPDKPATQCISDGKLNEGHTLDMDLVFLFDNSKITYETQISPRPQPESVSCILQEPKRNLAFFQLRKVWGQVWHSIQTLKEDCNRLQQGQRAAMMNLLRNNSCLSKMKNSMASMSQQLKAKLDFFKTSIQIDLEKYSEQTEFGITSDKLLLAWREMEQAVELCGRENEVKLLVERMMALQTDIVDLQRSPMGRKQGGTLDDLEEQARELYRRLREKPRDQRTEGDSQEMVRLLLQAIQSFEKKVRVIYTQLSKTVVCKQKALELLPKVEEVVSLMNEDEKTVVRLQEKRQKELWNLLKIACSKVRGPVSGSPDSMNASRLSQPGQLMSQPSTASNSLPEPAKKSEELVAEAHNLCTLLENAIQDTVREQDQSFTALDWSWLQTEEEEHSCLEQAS
Briefly: Inhibition of human recombinant IKKb at 15 nM in presence of ATP by radiometric assay relative to control.

Test [8] has as its target Mast/stem cell growth factor receptor Kit (Homo sapiens) (UniProt P10721). The test is described as follows: Inhibition of human recombinant KIT at 15 nM related to control ULK1.
The target in test [9] is T3, TGF-beta receptor type-1 (Homo sapiens) (UniProt P36897).
T3 sequence (whole entry): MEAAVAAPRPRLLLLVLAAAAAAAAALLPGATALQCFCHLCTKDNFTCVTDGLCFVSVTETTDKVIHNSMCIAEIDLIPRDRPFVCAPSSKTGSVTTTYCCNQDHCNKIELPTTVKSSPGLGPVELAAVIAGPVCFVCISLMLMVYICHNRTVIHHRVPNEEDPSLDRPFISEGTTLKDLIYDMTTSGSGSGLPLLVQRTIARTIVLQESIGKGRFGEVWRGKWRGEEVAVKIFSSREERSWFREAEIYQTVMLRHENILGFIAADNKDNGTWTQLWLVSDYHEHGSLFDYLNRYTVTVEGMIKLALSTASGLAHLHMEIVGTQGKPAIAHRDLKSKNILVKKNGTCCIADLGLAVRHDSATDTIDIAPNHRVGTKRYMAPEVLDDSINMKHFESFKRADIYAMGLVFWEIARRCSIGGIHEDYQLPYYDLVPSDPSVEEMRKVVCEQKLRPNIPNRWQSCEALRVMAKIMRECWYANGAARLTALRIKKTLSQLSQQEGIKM
The test is described as follows: Inhibition of human recombinant TGFbR1 at 15 nM in presence of ATP by radiometric assay relative to control.

Test [10] deals with High affinity nerve growth factor receptor (Homo sapiens) (UniProt P04629). The test is described as follows: Inhibition of human recombinant TRKA at 15 nM in presence of ATP by radiometric assay relative to control.
The target of test [11] is Tyrosine-protein kinase Fgr (Homo sapiens) (UniProt P09769). Briefly: Inhibition of human recombinant FGR at 15 nM in presence of ATP by radiometric assay relative to control.
Tyrosine-protein kinase Fgr (Homo sapiens), sequence (P09769 2-529 limits assumed): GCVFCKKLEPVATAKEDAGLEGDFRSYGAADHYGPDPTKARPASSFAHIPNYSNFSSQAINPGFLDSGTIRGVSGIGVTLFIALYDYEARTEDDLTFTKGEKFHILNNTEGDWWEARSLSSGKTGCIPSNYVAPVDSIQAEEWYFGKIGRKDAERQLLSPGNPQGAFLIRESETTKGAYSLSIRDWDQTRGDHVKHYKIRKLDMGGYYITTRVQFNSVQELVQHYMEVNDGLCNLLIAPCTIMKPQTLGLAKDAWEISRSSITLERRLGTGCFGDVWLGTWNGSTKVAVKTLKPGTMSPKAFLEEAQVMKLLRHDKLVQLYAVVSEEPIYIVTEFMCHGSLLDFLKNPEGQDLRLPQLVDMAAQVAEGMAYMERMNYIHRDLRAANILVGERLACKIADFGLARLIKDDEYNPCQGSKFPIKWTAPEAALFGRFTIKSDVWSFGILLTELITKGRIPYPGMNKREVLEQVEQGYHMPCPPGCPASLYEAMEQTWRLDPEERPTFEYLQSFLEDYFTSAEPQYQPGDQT
The target of test [12] is Serine/threonine-protein kinase Chk2 (Homo sapiens) (UniProt O96017). The test is described as follows: Inhibition of human recombinant CHK2 at 15 nM related to control ULK1.
Serine/threonine-protein kinase Chk2 (Homo sapiens), sequence (O96017 whole entry): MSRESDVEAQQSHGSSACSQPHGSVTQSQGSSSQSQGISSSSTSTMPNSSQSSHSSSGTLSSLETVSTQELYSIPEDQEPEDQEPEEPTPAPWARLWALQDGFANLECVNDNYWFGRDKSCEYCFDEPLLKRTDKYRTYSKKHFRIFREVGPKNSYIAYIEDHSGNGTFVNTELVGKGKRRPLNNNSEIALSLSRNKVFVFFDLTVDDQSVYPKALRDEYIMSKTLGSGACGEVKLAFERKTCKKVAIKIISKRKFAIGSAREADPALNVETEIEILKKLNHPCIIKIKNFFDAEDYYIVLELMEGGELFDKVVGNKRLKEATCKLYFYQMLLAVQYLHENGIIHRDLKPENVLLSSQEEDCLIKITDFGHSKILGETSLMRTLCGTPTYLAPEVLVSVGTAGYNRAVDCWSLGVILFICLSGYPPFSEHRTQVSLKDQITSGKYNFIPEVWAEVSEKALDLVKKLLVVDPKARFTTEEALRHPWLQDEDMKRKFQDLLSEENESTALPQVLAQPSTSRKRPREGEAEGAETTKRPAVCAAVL

Serine/threonine-protein kinase VRK2 (Homo sapiens), sequence (Q86Y07 whole entry): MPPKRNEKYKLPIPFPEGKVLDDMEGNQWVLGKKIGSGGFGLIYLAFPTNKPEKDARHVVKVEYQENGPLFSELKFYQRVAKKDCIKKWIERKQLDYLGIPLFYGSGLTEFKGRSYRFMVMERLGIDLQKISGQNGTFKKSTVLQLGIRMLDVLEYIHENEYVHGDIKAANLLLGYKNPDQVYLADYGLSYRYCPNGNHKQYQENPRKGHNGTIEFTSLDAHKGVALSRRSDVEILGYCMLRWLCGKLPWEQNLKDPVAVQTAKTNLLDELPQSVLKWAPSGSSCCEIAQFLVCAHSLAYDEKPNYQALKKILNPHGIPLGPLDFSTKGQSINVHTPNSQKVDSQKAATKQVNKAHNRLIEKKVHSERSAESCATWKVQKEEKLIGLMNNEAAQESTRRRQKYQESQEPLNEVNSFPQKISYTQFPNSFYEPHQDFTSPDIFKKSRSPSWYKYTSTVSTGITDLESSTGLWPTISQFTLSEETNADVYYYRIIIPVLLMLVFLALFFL
Mast/stem cell growth factor receptor Kit (Homo sapiens), sequence (P10721 whole entry): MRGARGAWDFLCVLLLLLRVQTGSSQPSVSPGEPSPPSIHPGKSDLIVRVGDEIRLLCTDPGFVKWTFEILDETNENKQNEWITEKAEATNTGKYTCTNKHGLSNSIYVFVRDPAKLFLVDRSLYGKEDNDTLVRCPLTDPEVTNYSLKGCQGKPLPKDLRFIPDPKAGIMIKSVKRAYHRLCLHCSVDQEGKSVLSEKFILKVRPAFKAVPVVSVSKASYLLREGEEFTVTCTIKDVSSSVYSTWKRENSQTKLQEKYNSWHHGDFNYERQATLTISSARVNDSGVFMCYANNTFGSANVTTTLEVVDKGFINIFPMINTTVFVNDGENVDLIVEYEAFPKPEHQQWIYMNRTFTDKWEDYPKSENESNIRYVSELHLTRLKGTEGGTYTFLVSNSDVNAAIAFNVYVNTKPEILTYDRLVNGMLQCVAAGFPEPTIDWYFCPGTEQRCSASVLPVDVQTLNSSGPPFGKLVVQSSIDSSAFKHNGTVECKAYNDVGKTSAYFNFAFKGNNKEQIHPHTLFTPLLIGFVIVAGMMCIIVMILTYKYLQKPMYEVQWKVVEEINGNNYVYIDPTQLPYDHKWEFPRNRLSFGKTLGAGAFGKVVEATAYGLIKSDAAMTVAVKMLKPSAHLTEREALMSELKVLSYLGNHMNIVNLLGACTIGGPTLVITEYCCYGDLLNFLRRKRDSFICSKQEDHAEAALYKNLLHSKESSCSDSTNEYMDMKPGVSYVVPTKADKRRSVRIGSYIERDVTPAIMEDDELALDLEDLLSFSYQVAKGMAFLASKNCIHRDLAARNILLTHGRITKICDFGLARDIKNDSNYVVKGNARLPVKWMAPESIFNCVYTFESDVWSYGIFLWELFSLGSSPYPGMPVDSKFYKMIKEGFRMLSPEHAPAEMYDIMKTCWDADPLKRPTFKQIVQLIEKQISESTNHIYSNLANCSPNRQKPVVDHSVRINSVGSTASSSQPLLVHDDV

One may read the inhibition as the drop in the measured response relative to a control, in per cent. As usually defined, the IC50 is the midpoint of a concentration-inhibition curve. In the case of `O=C(N[C@@H](C1CC1)C(F)(F)F)c1cc(-c2cnn3cc(-c4ccc(F)cc4)cnc23)cs1`, the inhibition in test [1] and in test [4] was 5% in each case. In addition, the IC50 in [2] worked out at 22 nM. For the same compound, the fold change (FC) in test [3] came to 0.

For `CNC(=O)c1ccccc1Oc1nc(Nc2cc(OC)c(OC)c(OC)c2)ncc1Br`, the fold change (FC) in test [5] is 0.31. The inhibition in test [6] amounted to 0%.

With `CC(C)[C@H](NC(=O)c1cc(-c2cnn3cc(-c4ccc(OCCN5CCCCC5)cc4)cnc23)cs1)C(F)(F)F`, the inhibition in [7] was 0%; in test [9], 4%; in test [10], 0%; in test [11], 43%. Further, the fold change (FC) in [8] and in [12] was 0 throughout.

The values above are taken from ChEMBL document CHEMBL5653631, “A Potent and Selective ULK1 Inhibitor Suppresses Autophagy and Sensitizes Cancer Cells to Nutrient Stress” (iScience, 2018).
